Rows were chosen to be rich in hits. Some 6.4% of all compounds tested hit in one or more screens of this group.
PostGolgi ctrl: yeast control strain growth, post-Golgi counter-screen; inhibition, % at 10 µM; 98,000 tested, 5% active; efflux-deficient yeast background strain, growth absorbance A615, 16 h; AID 738
PostGolgi yeast: growth inhibition of a yeast mutant, post-Golgi transport screen; post-Golgi transport phenotypic cell assay; inhibition, % at 10 µM; 98,000 tested, 0.9% active; AID 739;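 further: yeast cells grown in 1536-well plates; yeast grown about 18 h at 30C before absorbance read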
HIV Rev-RRE inh: disrupts HIV-1 Rev binding to RRE RNA. P05866. Rev peptide-RRE RNA binding, FRET. inhibition, % at 8 µM. 97,000 tested, 0.79% active. AID 704;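 active means inhibition above the screen-wide mean plus 3 SD, cut at about 35% in these data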;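 further: 0% = median DMSO wells and 100% = median Neomycin B control wells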
Target sequence (P05866 whole entry, looked up): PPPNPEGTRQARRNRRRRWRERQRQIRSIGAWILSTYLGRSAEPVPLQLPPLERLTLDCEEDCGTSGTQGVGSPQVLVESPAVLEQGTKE
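Test system: Cy5-tagged RRE RNA duplex with fluorescein-tagged Rev peptide | Read-out: % inhibition of FRET ratio versus controls | Probe or stimulus: Labelled Rev peptide | Incubation: 5 min RNA-compound premix plus 15 min binding step, 25 °C | Technique: FRET fluorescence readout | Benchmarks: DMSO low control, neomycin B high control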
PLK1 inh: PLK1 (human) kinase inhibition; 97,000 tested, 0.53% active; AID 619; recombinant PLK1 kinase, TR-FRET peptide phosphorylation; P53350; inhibition, % at 10 µM;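 active means inhibition of 50% or more in the single-concentration screen; inactive means inhibition below 50%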;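 further: 0% = DMSO max control and 100% = H-89 dihydrochloride min control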
EphB4 antag: blocks human EphB4 binding to ephrin-B2; P54760; EphB4 LBD / TNYL-RAW-Alexa532 peptide, fluorescence polarization; inhibition, % at 7 µM; 97,000 tested, 0.15% active;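 active means inhibition above the screen-wide mean inhibition plus 3 SD, cut at about 15% in these data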;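 further: 0% = DMSO wells and 100% = excess unlabeled TNYL-RAW peptide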
PLK1 PBD inh: inhibitors of human Plk1 polo box domain binding; AID 693; P53350; inhibition, %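 (tested at about 20 µM)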; Plk1 PBD phosphopeptide binding, fluorescence polarization; 97,000 tested, 0.13% active; in the data active means inhibition above about 34%, passing the limit was not always enough
Starred values were filed as active, the others as inactive; nt = no result given. Unless noted, no stated cut-off is given here; in the data, active means inhibition above about 30%; inactive means the rest.

SMILES | PostGolgi ctrl | PostGolgi yeast | HIV Rev-RRE inh | PLK1 inh | EphB4 antag | PLK1 PBD inh
Cc1nn(Cc2ccccc2)c(N)c1-c1ccccc1 | 3 | 34* | 1 | -15 | -7 | 7
CCSc1ncnc2c1sc1nc(-c3ccco3)c3c(c12)CC(C)(C)OC3 | 32* | 14 | 4 | -10 | 2 | -16
CC1(C)CSC(=S)N1S(=O)(=O)c1ccccc1 | 12 | -3 | -3 | 5 | -7 | -6
Brc1cccc(CN2CCCCCCC2)c1 | 10 | 2 | -3 | -1 | 4 | 11
CCOn1c(=O)c(-c2cccs2)[n+]([O-])c2ccccc21 | 42* | -5 | 4 | -13 | 7 | 0
CC1(C)CC(=O)C2=C(C1)Nc1ccccc1N=C2 | 11 | 2 | 45* | -11 | -2 | 7
CS(=O)(=O)N1CCCC(C(=O)NCc2ccc(F)cc2)C1 (centres undefined) | 4 | -4 | nt | nt | nt | nt
N#Cc1cccc(-c2cn(S(=O)(=O)c3ccc(Cl)cc3)nc2N)c1 | 31* | -7 | 8 | -14 | -4 | 27
COc1cccc(NC(=O)Cn2c(=O)n(CC3CCCO3)c(=O)c3ccccc32)c1 (centres undefined) | 1 | 4 | 2 | -7 | 7 | -33
Cc1nc(SCC(=O)Nn2c(-c3ccccc3)nc3ccccc3c2=O)n[nH]1 | 14 | 6 | 2 | -5 | -6 | 9
CCSc1nnc(NC(=O)c2ccc3ccccc3n2)s1 | 33* | 13 | 4 | -11 | -8 | -12
O=C(COC(=O)c1ccccc1Oc1ccccc1)NC1CCS(=O)(=O)C1 (centres undefined) | 13 | 8 | -1 | -6 | -3 | -11
Cc1ccc(-c2nc(CS(=O)CC(=O)NCc3ccc(Cl)cc3)c(C)o2)cc1 (centres undefined) | 4 | 4 | 6 | 69* | -1 | 11
CC(C)C(C)NC(=O)COc1ccc(-c2ccccc2)cc1 (centres undefined) | 18 | 32* | 15 | -38 | 2 | 30
COc1ccccc1NC(=O)N1CCCC1C(=O)NCc1ccc2c(c1)OCO2 (centres undefined) | -8 | -4 | 2 | -3 | 2 | 13
Clc1ccc(/C=N/NC(=Nc2ccccc2)c2ccccn2)c(Cl)c1 | 37* | 0 | 9 | -8 | -2 | -2
CCOc1ccc(-c2nnn(CC(=O)c3cc(OC)ccc3OC)n2)cc1 | 1 | -6 | 7 | -20 | -2 | -24
O=C(Nc1cccc(-c2nc3ncccc3o2)c1)c1cc2ccccc2o1 | 35* | 11 | nt | nt | nt | nt
Cc1ccc(Nc2c3c(nc4ncnn24)CCC3)cc1 | 18 | -22 | 2 | -2 | 2 | 10
CS(=O)(=O)N(Cc1ccccc1)c1ccc(C(=O)Nc2ccc3c(c2)OCO3)cc1 | 2 | -9 | 8 | -8 | 0 | 16
COc1ccc(CNc2nc(-c3cccnc3)nn2C(=O)c2cccs2)cc1 | 40* | -3 | nt | nt | nt | nt
O=C(Cn1nnc(-c2ccc(Cl)cc2)n1)NC1CC2CCC1C2 (centres undefined) | 15 | 37* | 11 | -3 | 2 | -3
Cc1cccc(NS(=O)(=O)c2ccc(C3CCCCC3)cc2)c1 | 50* | -5 | 12 | -9 | 1 | -15
CCCCC(NC(C)=O)c1nc2ccccc2n1CCCC (centres undefined) | 14 | -4 | nt | nt | nt | nt
COc1cc2cc(CN(Cc3nnnn3Cc3ccco3)C3CCCCC3)c(=O)[nH]c2cc1OC | 8 | 0 | 45* | 0 | 3 | -6
COC(=O)c1cccc(NC(=O)CCSc2ccc(Cl)cc2)c1C | 2 | -8 | 7 | -5 | 0 | 8
Cn1c(=O)n(C)c2cc(NC(=O)CCl)ccc21 | 2 | -6 | 8 | 2 | 4 | -9
Cc1ncc(N=Nc2ccccc2Cl)c(-c2ccccc2)n1 | -1 | -2 | 10 | -10 | 2 | -6

Screening data from PubChem BioAssay.
